In ChEMBL document CHEMBL2046344, “Natural products as a gold mine for selective matrix metalloproteinases inhibitors” (Bioorg Med Chem, 2012):
Active and inactive are the calls of the source. The rule behind the calls is not given here.

Key:
[1] = target: T1, 72 kDa type IV collagenase (Homo sapiens, UniProt P08253); experiment: Inhibition of human recombinant MMP2 catalytic domain at 10 uM incubated for 20 mins by fluorimetric assay
How it was run: (§1)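 Diluted recombinant MMP enzyme pre-incubated 20 min at room temperature with varied inhibitor concentrations in 50 mM Tris–HCl, 150 mM NaCl, 5 mM CaCl2, 0.05% Brij-35, pH 7.5; total assay volume 100 µl.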
Target sequence in this assay (P08253 110-660 limits assumed): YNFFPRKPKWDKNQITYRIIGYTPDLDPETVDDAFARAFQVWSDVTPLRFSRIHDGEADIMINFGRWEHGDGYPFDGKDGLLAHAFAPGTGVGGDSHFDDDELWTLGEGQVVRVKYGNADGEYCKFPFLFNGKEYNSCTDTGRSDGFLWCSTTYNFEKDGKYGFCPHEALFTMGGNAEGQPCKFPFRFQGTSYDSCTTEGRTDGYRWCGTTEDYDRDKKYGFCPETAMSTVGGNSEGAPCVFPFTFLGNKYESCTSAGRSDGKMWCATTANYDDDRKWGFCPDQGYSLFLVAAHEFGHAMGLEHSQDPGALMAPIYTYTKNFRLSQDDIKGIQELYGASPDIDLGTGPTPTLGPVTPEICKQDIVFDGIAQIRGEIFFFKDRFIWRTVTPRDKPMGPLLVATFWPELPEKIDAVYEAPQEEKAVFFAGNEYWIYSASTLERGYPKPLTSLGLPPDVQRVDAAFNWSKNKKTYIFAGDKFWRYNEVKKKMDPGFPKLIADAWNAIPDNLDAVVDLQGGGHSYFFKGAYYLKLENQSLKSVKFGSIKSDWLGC

[2] = target: T1, 72 kDa type IV collagenase; experiment: Inhibition of human recombinant MMP2 catalytic domain incubated for 20 mins by fluorimetric assay; how it was run: as §1
Target sequence in this assay (P08253 whole entry, the tested form may be a part): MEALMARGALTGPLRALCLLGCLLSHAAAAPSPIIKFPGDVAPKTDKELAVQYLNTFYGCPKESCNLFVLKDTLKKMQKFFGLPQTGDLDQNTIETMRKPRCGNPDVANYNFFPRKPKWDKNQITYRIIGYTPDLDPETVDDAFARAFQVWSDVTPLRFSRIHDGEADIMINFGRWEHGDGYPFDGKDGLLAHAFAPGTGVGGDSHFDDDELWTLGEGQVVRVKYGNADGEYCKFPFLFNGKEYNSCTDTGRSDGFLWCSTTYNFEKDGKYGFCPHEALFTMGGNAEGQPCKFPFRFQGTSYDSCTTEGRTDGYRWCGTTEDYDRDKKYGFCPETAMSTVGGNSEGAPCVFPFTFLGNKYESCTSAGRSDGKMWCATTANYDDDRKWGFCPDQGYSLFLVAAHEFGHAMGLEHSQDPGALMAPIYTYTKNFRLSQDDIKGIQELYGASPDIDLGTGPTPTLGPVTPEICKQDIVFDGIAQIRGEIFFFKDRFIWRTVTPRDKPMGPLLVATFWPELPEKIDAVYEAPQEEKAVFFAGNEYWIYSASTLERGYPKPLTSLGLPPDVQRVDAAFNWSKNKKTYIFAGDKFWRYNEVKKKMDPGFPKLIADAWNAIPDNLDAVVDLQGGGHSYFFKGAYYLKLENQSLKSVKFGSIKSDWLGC

Collagenase 3 [3] = target: T2, Collagenase 3 (Homo sapiens, UniProt P45452); experiment: Inhibition of human recombinant MMP13 catalytic domain incubated for 20 mins by fluorimetric assay; how it was run: as §1
[4] = target: T3, Macrophage metalloelastase (Homo sapiens, UniProt P39900); experiment: Inhibition of human recombinant MMP12 catalytic domain at 10 uM incubated for 20 mins by fluorimetric assay; how it was run: as §1
[5] = target: T3, Macrophage metalloelastase; experiment: Inhibition of human recombinant MMP12 catalytic domain incubated for 20 mins by fluorimetric assay; how it was run: as §1
Collagenase 3 [6] = target: T2, Collagenase 3; experiment: Inhibition of human recombinant MMP13 catalytic domain at 10 uM incubated for 20 mins by fluorimetric assay; how it was run: as §1
Interstitial collagenase = target: T4, Interstitial collagenase (Homo sapiens, UniProt P03956); experiment: Inhibition of human recombinant MMP1 catalytic domain incubated for 20 mins by fluorimetric assay; how it was run: as §1
T4 sequence (P03956 whole entry): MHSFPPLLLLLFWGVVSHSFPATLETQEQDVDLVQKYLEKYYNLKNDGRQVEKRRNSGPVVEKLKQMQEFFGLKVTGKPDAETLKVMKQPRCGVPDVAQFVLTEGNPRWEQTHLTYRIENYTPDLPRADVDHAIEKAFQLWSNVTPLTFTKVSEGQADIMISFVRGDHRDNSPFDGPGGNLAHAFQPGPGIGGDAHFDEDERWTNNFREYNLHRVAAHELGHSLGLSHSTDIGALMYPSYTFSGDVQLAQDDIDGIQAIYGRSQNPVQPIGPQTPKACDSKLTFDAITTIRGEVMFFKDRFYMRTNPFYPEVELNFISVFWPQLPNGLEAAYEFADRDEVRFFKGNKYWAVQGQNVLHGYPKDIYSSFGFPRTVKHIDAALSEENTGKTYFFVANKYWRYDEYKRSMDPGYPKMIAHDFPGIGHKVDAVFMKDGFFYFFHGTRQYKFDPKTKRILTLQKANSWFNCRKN

[7] = target: T5, Interstitial collagenase (Homo sapiens) (UniProt P03956); experiment: Inhibition of human recombinant MMP1 catalytic domain at 10 uM incubated for 20 mins by fluorimetric assay; how it was run: as §1
T5 sequence (whole entry): T4 sequence (P03956 whole entry)

[8] = target: T6, Matrix metalloproteinase-9 (Homo sapiens, UniProt P14780); experiment: Inhibition of human recombinant MMP9 catalytic domain at 10 uM incubated for 20 mins by fluorimetric assay; how it was run: as §1
[9] = target: T6, Matrix metalloproteinase-9; experiment: Inhibition of human recombinant MMP9 catalytic domain incubated for 20 mins by fluorimetric assay; how it was run: as §1
Stromelysin-1 [10] = target: T7, Stromelysin-1 (Homo sapiens, UniProt P08254); experiment: Inhibition of human recombinant MMP3 catalytic domain incubated for 20 mins by fluorimetric assay; how it was run: as §1
Stromelysin-1 [11] = target: T7, Stromelysin-1; experiment: Inhibition of human recombinant MMP3 catalytic domain at 10 uM incubated for 20 mins by fluorimetric assay; how it was run: as §1
MDA-MB-231 [12] = experiment: Effect on cell proliferation of human MDA-MB-231 cells at 50 uM incubated for 24 hrs; assay type: functional, cell-based
MDA-MB-231 [13] = experiment: Inhibition of MMP2 protein expression in human MDA-MB-231 cells at 50 uM incubated for 24 hrs by Western blot; assay type: functional, cell-based
How it was run: (§2)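 MDA-MB-231 cells co-incubated with 20 ng/ml TPA and test compound at 50 µM for 24 h, then lysed. Lysates centrifuged 10000g, 10 min, 4 °C, run on 10% SDS–PAGE, transferred to PVDF, blocked overnight at 4 °C in TBST with 5% skim milk. Probed with anti-MMP-2 and anti-MMP-9 antibodies; GAPDH as loading control.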

MDA-MB-231 [14] = experiment: Inhibition of cell migration of human MDA-MB-231 cells at 10 uM incubated for 48 hrs by wound healing assay; assay type: functional, cell-based
How it was run: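 MDA-MB-231 monolayer grown overnight to confluence and scratched with a pipette tip. Debris washed off with L15 medium, then cells kept in serum-free L15 with compound (1 and 10 µM) for 48 h. Migration into the wound photographed by phase-contrast microscopy at 0, 24 and 48 h.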

MDA-MB-231 [15] = experiment: Inhibition of pro-MMP9 protein expression in human MDA-MB-231 cells at 50 uM incubated for 24 hrs by Western blot; assay type: functional, cell-based; how it was run: as §2
MDA-MB-231 [16] = experiment: Inhibition of active MMP9 protein expression in human MDA-MB-231 cells at 50 uM incubated for 24 hrs by Western blot; assay type: functional, cell-based; how it was run: as §2

T7 sequence (P08254 whole entry, the tested form may be a part): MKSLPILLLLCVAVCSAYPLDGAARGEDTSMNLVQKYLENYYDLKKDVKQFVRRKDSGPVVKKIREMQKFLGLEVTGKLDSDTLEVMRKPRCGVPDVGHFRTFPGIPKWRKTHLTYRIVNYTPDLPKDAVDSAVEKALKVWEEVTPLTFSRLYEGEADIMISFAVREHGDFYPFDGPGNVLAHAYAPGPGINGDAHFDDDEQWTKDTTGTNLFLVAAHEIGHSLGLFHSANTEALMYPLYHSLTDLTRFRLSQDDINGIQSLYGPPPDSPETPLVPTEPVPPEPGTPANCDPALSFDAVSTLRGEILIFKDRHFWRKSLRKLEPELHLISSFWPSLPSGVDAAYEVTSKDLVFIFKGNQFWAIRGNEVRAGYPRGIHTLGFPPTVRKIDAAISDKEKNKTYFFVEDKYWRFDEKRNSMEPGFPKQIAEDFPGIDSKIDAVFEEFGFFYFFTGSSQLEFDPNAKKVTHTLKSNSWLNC
T3 sequence (P39900 whole entry, the tested form may be a part): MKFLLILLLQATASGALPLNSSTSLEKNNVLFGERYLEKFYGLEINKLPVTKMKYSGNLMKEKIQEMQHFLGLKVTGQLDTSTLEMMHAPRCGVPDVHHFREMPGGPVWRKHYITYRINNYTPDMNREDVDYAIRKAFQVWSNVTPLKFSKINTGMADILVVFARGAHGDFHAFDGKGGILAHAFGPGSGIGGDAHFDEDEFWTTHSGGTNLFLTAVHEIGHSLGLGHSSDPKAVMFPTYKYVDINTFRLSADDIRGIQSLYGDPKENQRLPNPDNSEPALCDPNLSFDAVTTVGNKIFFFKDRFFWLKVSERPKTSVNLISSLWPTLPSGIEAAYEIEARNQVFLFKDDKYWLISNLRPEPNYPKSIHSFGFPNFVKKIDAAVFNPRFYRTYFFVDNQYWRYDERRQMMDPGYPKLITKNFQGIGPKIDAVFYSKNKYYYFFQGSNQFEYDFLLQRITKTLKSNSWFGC
T6 sequence (P14780 whole entry, the tested form may be a part): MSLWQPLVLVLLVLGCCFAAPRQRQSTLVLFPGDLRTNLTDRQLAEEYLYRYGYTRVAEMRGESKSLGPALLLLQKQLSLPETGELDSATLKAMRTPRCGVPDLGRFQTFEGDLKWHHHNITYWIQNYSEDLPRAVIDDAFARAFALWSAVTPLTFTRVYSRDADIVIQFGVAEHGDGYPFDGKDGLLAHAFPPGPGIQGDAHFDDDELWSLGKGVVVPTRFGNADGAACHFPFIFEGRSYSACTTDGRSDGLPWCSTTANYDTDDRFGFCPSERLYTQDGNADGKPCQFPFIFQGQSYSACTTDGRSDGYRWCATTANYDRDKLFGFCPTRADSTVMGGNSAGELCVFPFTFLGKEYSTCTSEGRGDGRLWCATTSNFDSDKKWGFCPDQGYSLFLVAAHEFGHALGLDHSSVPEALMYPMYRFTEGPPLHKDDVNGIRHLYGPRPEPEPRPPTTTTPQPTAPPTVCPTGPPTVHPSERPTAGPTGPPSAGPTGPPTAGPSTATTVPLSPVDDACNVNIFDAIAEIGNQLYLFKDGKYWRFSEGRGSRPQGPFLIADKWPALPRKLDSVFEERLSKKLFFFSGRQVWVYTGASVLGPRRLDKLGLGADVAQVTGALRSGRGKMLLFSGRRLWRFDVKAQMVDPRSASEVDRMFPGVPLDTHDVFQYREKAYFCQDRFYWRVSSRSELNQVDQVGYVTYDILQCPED

SMILES	inhibition [1] [%]	IC50 [2] [µM]	IC50 (Collagenase 3 [3]) [µM]	inhibition [4] [%]	IC50 [5] [µM]	inhibition (Collagenase 3 [6]) [%]	IC50 (Interstitial collagenase) [µM]	inhibition [7] [%]	inhibition [8] [%]	IC50 [9] [µM]	IC50 (Stromelysin-1 [10]) [µM]	inhibition (Stromelysin-1 [11]) [%]	inhibition (MDA-MB-231 [12])	inhibition (MDA-MB-231 [13])	inhibition (MDA-MB-231 [14])	inhibition (MDA-MB-231 [15])	inhibition (MDA-MB-231 [16])
C[C@]12CCC[C@@](C)(C(=O)O)[C@@H]1CCC1=CC(=O)CC[C@@H]12	> 30	33.3															
CNC(=O)C(CCc1ccccc1)NC(=O)C(CC(=O)NO)CC(C)C (configuration not stated)	> 30	0.0036	0.0064	> 30	0.0082	> 30	0.0041	> 30									
COC(=O)[C@@H](Cc1ccc(O)c(O)c1)OC(=O)/C=C/c1ccc(O)c(O)c1 [METHYL ROSMARINATE]	> 30	3.58	29	> 30	2.75	> 30	14.7	> 30	> 30	0.61	28.3	> 30					
COc1ccc(S(=O)(=O)N2CC(C)(C)CN(S(=O)(=O)c3ccc(OC)cc3)C2C(=O)NO)cc1									> 30	0.0018	0.0286	> 30					
O=C1c2c(O)cc(O)cc2O[C@]2(c3ccc(O)cc3)Oc3cc(O)c4c(c3[C@@]12O)O[C@H](c1ccc(O)cc1)CC4 [DAPHNODORIN F]	> 30	23.3	13.2			> 30			> 30	21.2	22.3	> 30					
Oc1cc(O)cc(/C=C/c2ccc(O)cc2O)c1 [OXYRESVERATROL]	> 30	27.6															
CCCCOC(=O)[C@H]1c2c(/C=C/C(=O)O[C@H](Cc3ccc(O)c(O)c3)C(=O)O)ccc(O)c2O[C@@H]1c1ccc(O)c(O)c1	> 30	15.5	24.5	> 30	1.79	> 30	3.25	> 30	> 30	3.46	14.8	> 30					
O=c1cc(-c2ccc(O)c(O)c2)oc2cc(O)cc(O)c12 [LUTEOLIN]	> 30	3.61	10	> 30	0.98	> 30			> 30	5.62	16.2	> 30					
O=C1CCC(O)(CCOC(=O)/C=C/c2ccc(O)c(O)c2)CC1									> 30	12.5							
COc1cc(C[C@@H](CO)[C@H](CO)Cc2ccc(O)c(OC)c2)ccc1O [(+)-SECOISOLARICIRESINOL]							50.1	> 30									
O=C(c1c(O)cc(O)cc1O)C1c2c(cc(O)c3c2O[C@H](c2ccc(O)cc2)[C@@H](O)C3)OC1c1ccc(O)cc1 (some centres not stated) [DIHYDRODAPHNODORIN B]	> 30	14.1	43.5			> 30			> 30	10.2	25.6	> 30					
COC(=O)[C@@H](Cc1ccc(O)c(O)c1)OC(=O)/C=C/c1ccc(O)c2c1[C@H](C(=O)OC)[C@@H](c1ccc(O)c(O)c1)O2 [DIMETHYL LITHOSPERMATE]	> 30	11.6	18.5	> 30	0.67	> 30	8.23	> 30	> 30	0.99	8.15	> 30	inactive	Active	Active	inactive	Active
O=C1c2c(O)cc(O)cc2O[C@H](c2ccc(O)c(O)c2)[C@H]1O	> 30			> 30		> 30			> 30			> 30					
COC(=O)C1(O)CC(O)C(O)C(OC(=O)/C=C/c2ccc(O)c(O)c2)C1 (configuration not stated)	> 30	64.2									58.8	> 30					
CC(C)CC(=O)OC(C(=O)O)C(C)C (configuration not stated)	> 30	23.3	42.5			> 30	10.6	> 30	> 30	14.3	38.2	> 30					
C[C@@H]1O[C@@H](O[C@@H]2[C@@H](O)[C@H](OCCc3ccc(O)c(O)c3)O[C@H](COC(=O)/C=C/c3ccc(O)c(O)c3)[C@H]2O)[C@H](O)[C@H](O)[C@H]1O [ISOACTEOSIDE]	> 30	8.96	11.1	> 30	8.22	> 30			> 30	14.3	91.4	> 30					
O=c1c2cc(O)c(O)cc2oc2cc(O)cc(O)c12							11.4	> 30									
COC(=O)C1(O)CC(OC(=O)/C=C/c2ccc(O)c(O)c2)C(O)C(OC(=O)/C=C/c2ccc(O)c(O)c2)C1 (configuration not stated) [MACRATHOIN F]	> 30	3.88	7.62	> 30	1.2	> 30	16.3	> 30	> 30	11.6	10.4	> 30					
O=c1c(O)c(-c2ccc(O)c(O)c2)oc2cc(O)cc(O)c12 [QUERCETIN]	> 30	6.68	8.46	> 30	10.2	> 30			> 30	1.61	5.57	> 30					
O=C1c2c(O)cc(O)cc2O[C@H](c2cc(O)c(O)c(O)c2)[C@@H]1O	> 30	11.9	9.33	> 30	1.74	> 30			> 30	28.8	20.3	> 30					
COc1cc(C(O)C(CO)Oc2ccc(/C=C\CO)cc2OC)ccc1O (configuration not stated)									> 30	9.91							
